From ChEMBL document CHEMBL1155885, “Discovery and optimization of pyridazinone non-nucleoside inhibitors of HIV-1 reverse transcriptase” (Bioorg Med Chem Lett, 2008)

Assays:
[1] = target: Human immunodeficiency virus type 1 reverse transcriptase (Human immunodeficiency virus 1, UniProt Q72547, K103N); assay: Inhibition of HIV1 reverse transcriptase K103N mutant by scintillation counting assay
[2] = system: Human immunodeficiency virus 1; assay: Antiviral activity against HIV1 with reverse transcriptase K103N/L100I mutation in human MT4 cells assessed as reduction of virus-induced cytopathic effect; format: functional, organism-based; details: Human immunodeficiency virus 1, MT4
How it was run: (§1)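 MT4 cells infected with HIV-1 and incubated with compound in the presence of 10% fetal bovine serum. Read-out is the reduction of virus-induced cytopathic effect. EC50 derived; each value is the mean of at least two independent assays.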

Cytochrome P450 2C9 = Cytochrome P450 2C9 (Homo sapiens, UniProt P11712); assay: Inhibition of CYP2C9; format: ADME
Chain of Cytochrome P450 2C9 (P11712 whole entry): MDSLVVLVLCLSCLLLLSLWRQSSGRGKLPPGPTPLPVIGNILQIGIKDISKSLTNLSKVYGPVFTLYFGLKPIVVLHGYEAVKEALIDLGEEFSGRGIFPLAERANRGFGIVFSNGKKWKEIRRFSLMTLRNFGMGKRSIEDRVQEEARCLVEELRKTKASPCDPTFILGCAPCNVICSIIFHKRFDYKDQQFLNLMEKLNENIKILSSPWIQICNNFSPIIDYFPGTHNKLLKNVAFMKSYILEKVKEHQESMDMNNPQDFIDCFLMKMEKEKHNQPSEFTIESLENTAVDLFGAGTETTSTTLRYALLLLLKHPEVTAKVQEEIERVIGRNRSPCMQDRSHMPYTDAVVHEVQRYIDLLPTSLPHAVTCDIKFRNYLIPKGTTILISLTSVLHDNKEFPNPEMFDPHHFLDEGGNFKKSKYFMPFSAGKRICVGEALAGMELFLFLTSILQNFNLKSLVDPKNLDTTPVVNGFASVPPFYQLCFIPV
How it was run: (§2)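 Fluorogenic assay using 7-benzyloxy-4-(trifluoromethyl)-coumarin as substrate; IC50 reported in micromolar.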

Rattus norvegicus = assay: AUC in rat at 5 mg/kg, po; format: ADME, organism-based, Plasma; set-up: dose 5 mg/kg, route oral; details: in vivo
How it was run: (§3)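 Rats dosed orally at 5 mg/kg; plasma Cmax and AUC determined.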

[3] = Half life in rat at 2.5 mg/kg, iv; format: ADME, organism-based; set-up: dose 2.5 mg/kg, route intravenous; details: in vivo
How it was run: (§4)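 Rats given 2.5 mg/kg intravenously; half-life determined; apparent oral bioavailability calculated relative to oral dosing.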

[4] = Bioavailability in dog at 2.5 mg/kg, iv; format: ADME, organism-based, Canis lupus familiaris; details: in vivo
[5] = Cmax in rat at 5 mg/kg, po; format: ADME, organism-based; set-up: dose 5 mg/kg, route oral; details: in vivo; how it was run: as §3
Cytochrome P450 2D6 = Cytochrome P450 2D6 (Homo sapiens, UniProt P10635); assay: Inhibition of CYP2D6; format: ADME; how it was run: as §2
Chain of Cytochrome P450 2D6 (P10635 whole entry): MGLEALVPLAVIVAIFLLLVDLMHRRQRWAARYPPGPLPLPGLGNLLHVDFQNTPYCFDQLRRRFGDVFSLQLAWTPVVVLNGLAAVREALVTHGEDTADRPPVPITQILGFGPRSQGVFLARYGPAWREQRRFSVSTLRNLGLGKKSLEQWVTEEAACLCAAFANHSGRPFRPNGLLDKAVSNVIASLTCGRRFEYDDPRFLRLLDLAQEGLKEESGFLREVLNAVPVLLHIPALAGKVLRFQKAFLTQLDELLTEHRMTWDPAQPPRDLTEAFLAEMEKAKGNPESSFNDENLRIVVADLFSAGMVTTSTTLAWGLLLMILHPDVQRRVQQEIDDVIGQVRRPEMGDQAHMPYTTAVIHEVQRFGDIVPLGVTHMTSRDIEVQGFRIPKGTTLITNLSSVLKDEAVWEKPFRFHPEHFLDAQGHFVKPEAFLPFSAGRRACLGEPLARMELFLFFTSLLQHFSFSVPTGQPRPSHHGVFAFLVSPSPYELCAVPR

[6] = system: Human immunodeficiency virus 1; assay: Antiviral activity against HIV1 with reverse transcriptase G190A mutation in human MT4 cells assessed as reduction of virus-induced cytopathic effect; format: functional, organism-based; details: Human immunodeficiency virus 1, MT4; how it was run: as §1
Cytochrome P450 2C19 = Cytochrome P450 2C19 (Homo sapiens, UniProt P33261); assay: Inhibition of CYP2C19; format: ADME; how it was run: as §2
Chain of Cytochrome P450 2C19 (P33261 whole entry): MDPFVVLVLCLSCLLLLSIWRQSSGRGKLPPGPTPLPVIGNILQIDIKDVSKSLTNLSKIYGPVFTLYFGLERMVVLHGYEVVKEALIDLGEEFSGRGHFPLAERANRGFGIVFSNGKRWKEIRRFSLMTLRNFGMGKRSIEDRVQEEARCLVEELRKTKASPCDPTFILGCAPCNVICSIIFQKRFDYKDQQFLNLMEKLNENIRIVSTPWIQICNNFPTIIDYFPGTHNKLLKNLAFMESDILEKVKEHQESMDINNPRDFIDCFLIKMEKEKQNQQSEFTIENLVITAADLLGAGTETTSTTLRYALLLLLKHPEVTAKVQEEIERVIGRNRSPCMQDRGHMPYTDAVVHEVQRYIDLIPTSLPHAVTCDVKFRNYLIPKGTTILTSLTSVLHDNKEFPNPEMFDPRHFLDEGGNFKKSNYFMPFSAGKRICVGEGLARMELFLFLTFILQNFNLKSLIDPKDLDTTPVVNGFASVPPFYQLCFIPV

Cytochrome P450 3A4 = Cytochrome P450 3A4 (Homo sapiens, UniProt P08684); assay: Inhibition of recombinant CYP3A4; format: ADME; how it was run: as §2
Chain of Cytochrome P450 3A4 (P08684 whole entry): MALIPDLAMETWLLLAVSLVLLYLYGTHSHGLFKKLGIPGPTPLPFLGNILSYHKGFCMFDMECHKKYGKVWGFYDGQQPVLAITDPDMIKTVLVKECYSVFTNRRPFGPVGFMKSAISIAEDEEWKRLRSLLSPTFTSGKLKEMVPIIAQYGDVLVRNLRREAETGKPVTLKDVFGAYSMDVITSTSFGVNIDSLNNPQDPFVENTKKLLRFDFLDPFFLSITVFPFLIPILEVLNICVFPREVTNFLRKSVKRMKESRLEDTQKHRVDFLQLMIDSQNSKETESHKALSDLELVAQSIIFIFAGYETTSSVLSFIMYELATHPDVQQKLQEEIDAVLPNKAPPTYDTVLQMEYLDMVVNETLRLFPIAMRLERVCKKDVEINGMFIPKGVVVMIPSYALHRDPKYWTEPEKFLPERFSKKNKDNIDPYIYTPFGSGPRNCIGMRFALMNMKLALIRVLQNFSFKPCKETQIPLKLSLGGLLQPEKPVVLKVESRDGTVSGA

[7] = Cmax in dog at 5 mg/kg, po; format: ADME, organism-based, Canis lupus familiaris; set-up: dose 5 mg/kg, route oral; details: in vivo
[8] = Bioavailability in rat at 2.5 mg/kg, iv; format: ADME, organism-based; details: in vivo; how it was run: as §4
[9] = system: Human immunodeficiency virus 1; assay: Antiviral activity against HIV1 with reverse transcriptase K103N/Y181C mutation in human MT4 cells assessed as reduction of virus-induced cytopathic effect; format: functional, organism-based; details: Human immunodeficiency virus 1, MT4; how it was run: as §1
[10] = Half life in dog at 2.5 mg/kg, iv; format: ADME, organism-based, Canis lupus familiaris; set-up: dose 2.5 mg/kg, route intravenous; details: in vivo
[11] = system: Human immunodeficiency virus 1; assay: Antiviral activity against HIV1 in human MT4 cells assessed as reduction of viral-induced cytopathic effect in presence of human serum; format: functional, organism-based; details: Human immunodeficiency virus 1, MT4
How it was run: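 HIV-1-infected MT4 cells incubated with compound in presence of 40% human serum; reduction of viral cytopathic effect measured; EC50 derived.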

[12] = target: T1, Human immunodeficiency virus type 1 reverse transcriptase (Human immunodeficiency virus 1, UniProt Q72547); assay: Binding affinity to HIV1 wild-type reverse transcriptase by surface plasmon resonance spectroscopy
Cytochrome P450 1A2 = target: T2, Cytochrome P450 1A2 (Homo sapiens, UniProt P05177); assay: Inhibition of CYP1A2; format: ADME; how it was run: as §2
T2 sequence (P05177 whole entry): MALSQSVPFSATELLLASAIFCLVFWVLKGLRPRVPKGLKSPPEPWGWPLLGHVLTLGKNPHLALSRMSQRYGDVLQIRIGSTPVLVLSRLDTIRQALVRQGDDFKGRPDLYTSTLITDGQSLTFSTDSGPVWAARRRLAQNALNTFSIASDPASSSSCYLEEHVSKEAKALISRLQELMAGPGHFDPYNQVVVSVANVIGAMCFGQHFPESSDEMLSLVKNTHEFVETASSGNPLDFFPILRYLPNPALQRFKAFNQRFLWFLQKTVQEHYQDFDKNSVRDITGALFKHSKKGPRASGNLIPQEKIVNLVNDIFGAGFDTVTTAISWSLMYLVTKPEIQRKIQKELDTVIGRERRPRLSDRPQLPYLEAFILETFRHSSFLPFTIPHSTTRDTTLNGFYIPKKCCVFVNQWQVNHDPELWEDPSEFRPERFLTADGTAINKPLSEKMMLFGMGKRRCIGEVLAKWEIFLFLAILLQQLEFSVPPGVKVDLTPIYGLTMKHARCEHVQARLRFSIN

Canis familiaris = assay: AUC in dog at 5 mg/kg, po; format: ADME, organism-based, Canis lupus familiaris, Plasma; set-up: dose 5 mg/kg, route oral; details: in vivo
[13] = target: T1, Human immunodeficiency virus type 1 reverse transcriptase; assay: Inhibition of HIV1 wild-type reverse transcriptase by scintillation counting assay
[14] = system: Human immunodeficiency virus 1; assay: Antiviral activity against HIV1 with reverse transcriptase K103N mutation in human MT4 cells assessed as reduction of virus-induced cytopathic effect; format: functional, organism-based; details: Human immunodeficiency virus 1, MT4; how it was run: as §1
[15] = target: Human immunodeficiency virus type 1 reverse transcriptase (Human immunodeficiency virus 1, UniProt Q72547, Y181C); assay: Inhibition of HIV1 reverse transcriptase Y181C mutant by scintillation counting assay
[16] = system: Human immunodeficiency virus 1; assay: Antiviral activity against HIV1 in human MT4 cells assessed as reduction of viral-induced cytopathic effect; format: functional, organism-based; details: Human immunodeficiency virus 1, MT4
[17] = system: Human immunodeficiency virus 1; assay: Antiviral activity against HIV1 with reverse transcriptase Y181C mutation in human MT4 cells assessed as reduction of virus-induced cytopathic effect; format: functional, organism-based; details: Human immunodeficiency virus 1, MT4; how it was run: as §1

**Q.** Which results are given for `Cc1cc(Cc2ccc(Cl)c(Oc3cc(F)cc(C#N)c3)c2F)n[nH]c1=O`?
**A.** EC50 [1]: 2 nM; EC50 [2]: 3 nM; IC50 (Cytochrome P450 2C9): 8000 nM; AUC (Rattus norvegicus): 22.4 uM.hr/ml; half-life [3]: 3.8 h; bioavailability [4]: 34%; Cmax [5]: 2300 nM; IC50 (Cytochrome P450 2D6): > 50000 nM; EC50 [6]: 1 nM; IC50 (Cytochrome P450 2C19): 21000 nM; IC50 (Cytochrome P450 3A4): 24000 nM; Cmax [7]: 1470 nM; bioavailability [8]: 61%; EC50 [9]: 41 nM; half-life [10]: 6.4 h; EC50 [11]: 11 nM; Kd [12]: 8.4 nM; IC50 (Cytochrome P450 1A2): > 50000 nM; AUC (Canis familiaris): 8.8 uM.hr/ml

**Q.** For `O=c1ccc(Cc2cc(Cc3cccc(Cl)c3)c3occc3c2)n[nH]1`, which IC50 (Cytochrome P450 3A4) is on record?
**A.** 180 nM

**Q.** What about the IC50 [13] of the same compound?
**A.** 3900 nM

**Q.** With `Cc1cc(Cc2ccc(Cl)c(Oc3cc(C#N)cc(C#N)c3)c2F)n[nH]c1=O` as the compound, how does the EC50 [1] read?
**A.** 2 nM

**Q.** And the EC50 [6]?
**A.** 1 nM

**Q.** And the EC50 [9]?
**A.** 19 nM

**Q.** What about the EC50 [11] of the same compound?
**A.** 7 nM

**Q.** Which results are given for `O=C1Nc2ccc(Cl)cc2C(C#CC2CC2)(C(F)(F)F)O1` (single isomer, unassigned) [EFAVIRENZ]?
**A.** EC50 [2]: > 500 nM; EC50 [6]: 6 nM; EC50 [9]: 83 nM; EC50 [11]: 19 nM

**Q.** Which results are given for `O=C(c1ccc(Cl)cc1)c1cc(Cc2ccc(=O)[nH]n2)cc2ccoc12`?
**A.** IC50 [1]: 260 nM; EC50 [14]: 70 nM; IC50 [15]: 360 nM; EC50 [16]: 80 nM; IC50 [13]: 400 nM; EC50 [17]: 210 nM

**Q.** With `O=c1ccc(Cc2ccc(Cl)c(Oc3ccccc3)c2F)n[nH]1` as the compound, how does the IC50 [1] read?
**A.** 430 nM

**Q.** And the IC50 [15]?
**A.** 500 nM

**Q.** And the IC50 [13]?
**A.** 100 nM

**Q.** With `COc1cc(C#N)cc(Oc2c(Cl)ccc(Cc3cc(C)c(=O)[nH]n3)c2F)c1` as the compound, how does the EC50 [2] read?
**A.** 2 nM

**Q.** What about the EC50 [6] of the same compound?
**A.** 1 nM

**Q.** What about the EC50 [9] of the same compound?
**A.** 31 nM

**Q.** And the EC50 [11]?
**A.** 15 nM

**Q.** With `Cc1ccc(Cc2ccc(=O)[nH]n2)cc1Oc1cccc(Cl)c1` as the compound, how does the IC50 [13] read?
**A.** 640 nM

**Q.** Which IC50 [13] does the source give for `Cc1cc(Cl)cc(Oc2cccc(Cc3ccc(=O)[nH]n3)c2)c1` here?
**A.** 14000 nM

**Q.** For `O=c1ccc(Cc2cc(Oc3cccc(Cl)c3)c3occc3c2)n[nH]1`, which IC50 (Cytochrome P450 3A4) is on record?
**A.** 410 nM

**Q.** And the IC50 [13]?
**A.** 1000 nM

**Q.** For `O=C(c1cccc(Cl)c1)c1cc(Cc2ccc(=O)[nH]n2)cc2ccoc12`, which IC50 (Cytochrome P450 3A4) is on record?
**A.** 600 nM

**Q.** What about the IC50 [13] of the same compound?
**A.** 8200 nM

**Q.** Which IC50 [1] does the source give for `Cc1cc(Cc2ccc(Cl)c(Oc3ccccc3)c2)n[nH]c1=O` here?
**A.** 920 nM

**Q.** And the IC50 [15]?
**A.** 2130 nM

**Q.** And the IC50 [13]?
**A.** 360 nM

**Q.** For `O=c1ccc(Cc2ccc(Cl)c(Oc3ccccc3)c2)n[nH]1`, which IC50 [1] is on record?
**A.** 3350 nM

**Q.** What about the IC50 [15] of the same compound?
**A.** 5490 nM

**Q.** What about the IC50 [13] of the same compound?
**A.** 520 nM

**Q.** For `O=c1ccc(Cc2ccc(Cl)c(Oc3cccc(Cl)c3)c2)n[nH]1`, which IC50 [13] is on record?
**A.** 100 nM

**Q.** For `Cc1cc(Cc2ccc(Cl)c(Oc3ccccc3)c2F)n[nH]c1=O`, which IC50 [1] is on record?
**A.** 50 nM

**Q.** What about the IC50 [15] of the same compound?
**A.** 210 nM

**Q.** What about the IC50 [13] of the same compound?
**A.** 20 nM

**Q.** Which IC50 [13] does the source give for `O=c1ccc(Cc2cccc(Oc3cccc(Cl)c3)c2)n[nH]1` here?
**A.** 21000 nM
